Test results reported in ChEMBL document CHEMBL1122232, “Quantitative structure-inotropy relationship applied to substituted grayanotoxins” (J Med Chem, 1983).

Tested on: not listed separately
Assay: Lethal dose in guinea pig
Format: toxicity, organism-based, Cavia porcellus
Conditions: in vivo
In short: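 Male Hartley guinea pigs of about 350 g. LD50 determined by the up-and-down method.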

Row | SMILES | LD50 [mg/kg]
1 | CC(=O)O[C@@H]1C2CCC3[C@@](C)(O)C4CC(O)C(C)(C)C4(O)C(O)C[C@]31C[C@@]2(C)O (stereo not given in full) | 1.3
2 | CC1(C)C(O)CC2C1(O)C(O)C[C@]13C[C@@](C)(O)C(CCC1[C@@]2(C)O)[C@H]3O (stereo not given in full) | 0.45
3 | CC(O)C(=O)O[C@@H]1C2CCC3[C@@](C)(O)C4CC(O)C(C)(C)C4(O)C(O)C[C@]31C[C@@]2(C)O (stereo not given in full) | 0.08
4 | CC1(C)C(O)CC2C1(O)C(O)C[C@]13C[C@@](C)(O)C(CCC1[C@@]2(C)O)[C@H]3OC(=O)CCCl (stereo not given in full) | 0.17
5 | CC1(C)[C@@H](O)C[C@@H]2[C@]1(O)[C@H](O)C[C@]13C[C@@](C)(O)[C@H](CCC1[C@@]2(C)O)[C@H]3O[C@H]1O[C@@H](CO)[C@H](O)[C@@H](O)[C@@H]1O (stereo not given in full) | < 6
6 | CC1(C)C(O)CC2C1(O)C(O)C[C@]13C[C@@](C)(O)C(CCC1[C@@]2(C)O)[C@H]3OC(=O)c1ccccc1 (stereo not given in full) | 1.35
7 | CCCC(=O)O[C@@H]1C2CCC3[C@@](C)(O)C4CC(O)C(C)(C)C4(O)C(O)C[C@]31C[C@@]2(C)O (stereo not given in full) | 0.12
8 | CCC(=O)O[C@@H]1C2CCC3[C@@](C)(O)C4CC(O)C(C)(C)C4(O)C(O)C[C@]31C[C@@]2(C)O (stereo not given in full) | 0.044
9 | CCCCCC(=O)O[C@@H]1C2CCC3[C@@](C)(O)C4CC(O)C(C)(C)C4(O)C(O)C[C@]31C[C@@]2(C)O (stereo not given in full) | 0.34
10 | CC1(C)C(O)CC2C1(O)C(O)C[C@]13C[C@@](C)(O)C(CCC1[C@@]2(C)O)[C@H]3OC(=O)C1CCCCC1 (stereo not given in full) | 0.31
11 | CC(C)(C)C(=O)O[C@@H]1C2CCC3[C@@](C)(O)C4CC(O)C(C)(C)C4(O)C(O)C[C@]31C[C@@]2(C)O (stereo not given in full) | 0.36
12 | CCCCC(=O)O[C@@H]1C2CCC3[C@@](C)(O)C4CC(O)C(C)(C)C4(O)C(O)C[C@]31C[C@@]2(C)O (stereo not given in full) | 0.17

Species: Cavia porcellus
Assay: Positive inotropic effect was determined by measuring force of contraction of papillary muscle in guinea pig at a driving rate of 1.0 Hz
Format: functional, Muscle tissue
Conditions: not given
In short: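 Isolated guinea pig papillary muscle paced at 1.0 Hz in Krebs-Henseleit solution (Ca2+ 3.2 mM, 30 °C). Compounds added cumulatively to the bath every 20 min. Contraction force recorded on oscillographic paper. pD2 = molar concentration giving 50% of maximum positive inotropic effect, read from concentration-response curves in five to six muscles; mean reported.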

Row | SMILES | pD2
13 | CC(=O)O[C@@H]1C2CCC3[C@@](C)(O)C4CC(O)C(C)(C)C4(O)C(O)C[C@]31C[C@@]2(C)O (stereo not given in full) | 6.31
14 | CC1(C)C(O)CC2C1(O)C(O)C[C@]13C[C@@](C)(O)C(CCC1[C@@]2(C)O)[C@H]3O (stereo not given in full) | 6.15
15 | CC(O)C(=O)O[C@@H]1C2CCC3[C@@](C)(O)C4CC(O)C(C)(C)C4(O)C(O)C[C@]31C[C@@]2(C)O (stereo not given in full) | 6.54
16 | CC1(C)C(O)CC2C1(O)C(O)C[C@]13C[C@@](C)(O)C(CCC1[C@@]2(C)O)[C@H]3OC(=O)CCCl (stereo not given in full) | 6.96
17 | CC1(C)[C@@H](O)C[C@@H]2[C@]1(O)[C@H](O)C[C@]13C[C@@](C)(O)[C@H](CCC1[C@@]2(C)O)[C@H]3O[C@H]1O[C@@H](CO)[C@H](O)[C@@H](O)[C@@H]1O (stereo not given in full) | <4
18 | CCCCCCC(=O)O[C@@H]1C2CCC3[C@@](C)(O)C4CC(O)C(C)(C)C4(O)C(O)C[C@]31C[C@@]2(C)O (stereo not given in full) | 5.32
19 | CC1(C)C(O)CC2C1(O)C(O)C[C@]13C[C@@](C)(O)C(CCC1[C@@]2(C)O)[C@H]3OC(=O)c1ccccc1 (stereo not given in full) | 5.79
20 | CCCC(=O)O[C@@H]1C2CCC3[C@@](C)(O)C4CC(O)C(C)(C)C4(O)C(O)C[C@]31C[C@@]2(C)O (stereo not given in full) | 6.81
21 | CCC(=O)O[C@@H]1C2CCC3[C@@](C)(O)C4CC(O)C(C)(C)C4(O)C(O)C[C@]31C[C@@]2(C)O (stereo not given in full) | 6.67
22 | CCCCCC(=O)O[C@@H]1C2CCC3[C@@](C)(O)C4CC(O)C(C)(C)C4(O)C(O)C[C@]31C[C@@]2(C)O (stereo not given in full) | 5.75
23 | CC1(C)C(O)CC2C1(O)C(O)C[C@]13C[C@@](C)(O)C(CCC1[C@@]2(C)O)[C@H]3OC(=O)C1CCCCC1 (stereo not given in full) | 6.17
24 | CC(C)(C)C(=O)O[C@@H]1C2CCC3[C@@](C)(O)C4CC(O)C(C)(C)C4(O)C(O)C[C@]31C[C@@]2(C)O (stereo not given in full) | 5.78
25 | CCCCC(=O)O[C@@H]1C2CCC3[C@@](C)(O)C4CC(O)C(C)(C)C4(O)C(O)C[C@]31C[C@@]2(C)O (stereo not given in full) | 6.41
